Assay results from ChEMBL document CHEMBL2146403, “Synthesis and Antitumor Activity of Ellagic Acid Peracetate” (ACS Med Chem Lett, 2012).
The source made the active and inactive calls. No cut-off for these calls is given here.

Legend:
B16 [1] = assay: Induction of apoptosis in mouse B16 cells assessed as viable cells at 10 uM after 72 hrs by AnnexinV/PI staining-based flow cytometric analysis (reference value: 90%); format: functional; conditions: B16, 72 h, read-out: Activity
Mus musculus [2] = assay: Toxicity in C57BL/6 mouse assessed as change in liver weight at 0.5 mg/kg, po administered for 3 weeks relative to vehicle-treated control; format: organism-based; parameters: dose 0.5 mg/kg, route oral; conditions: in vivo, 504 h
Procedure, shortened: (§1)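 Oral acute toxicity in normal mice dosed daily with test agent or vehicle for 3 weeks. Body, spleen and liver were inspected and weighed. Values are group means with n ≥ 4 and SE bars.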

Mus musculus [3] = assay: Immunoenhancing activity in C57BL/6 mouse assessed as increase in immune subset cells in bone marrow at 0.5 mg/kg, po administered for 1 week by flow cytometric analysis relative to vehicle-treated control; format: functional, organism-based; parameters: dose 0.5 mg/kg
B16 [4] = assay: Induction of apoptosis in mouse B16 cells assessed as late apoptotic cells at 10 uM after 72 hrs by AnnexinV/PI staining-based flow cytometric analysis (reference value: 2.48%); format: functional
Mus musculus [5] = assay: Toxicity in C57BL/6 mouse xenografted with B16 cells assessed as adverse effects at 0.5 mg/kg, po administered for 1 week prior to tumor injection followed by treatment for additional 2 weeks relative to vehicle-treated control; format: organism-based; parameters: dose 0.5 mg/kg, route oral; conditions: in vivo
Procedure, shortened: (§2)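 Subcutaneous B16 melanoma in C57BL/6 immunocompetent mice aged 8–12 weeks. Test agent or vehicle was given daily in drinking water at 0.5 mg/kg for one week. B16 cells were then inoculated and dosing continued for 2 more weeks. At sacrifice, tumors were excised and weighed against the vehicle group, and kidneys, livers and spleens were inspected.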

Mus musculus [6] = assay: Immunoenhancing activity in C57BL/6 mouse assessed as increase in peripheral blood WBC level at 0.5 mg/kg, po administered for 1 week by trypan blue exclusion method relative to vehicle-treated control; format: functional
Procedure, shortened: (§3)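 Tumor-free normal mice were dosed for 1 week with test agent or vehicle. WBCs in peripheral blood and immune cells enriched from bone marrow and liver were counted by Trypan Blue exclusion and compared with the vehicle group. Columns are group means, bars SE, significance p ≤ 0.05.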

Mus musculus [7] = assay: Immunoenhancing activity in C57BL/6 mouse assessed as increase in total immune cells in liver at 0.5 mg/kg, po administered for 1 week by trypan blue exclusion method relative to vehicle-treated control; format: functional; procedure, shortened: as §3
Mus musculus [8] = assay: Toxicity in C57BL/6 mouse assessed as change in body weight at 0.5 mg/kg, po administered for 3 weeks relative to vehicle-treated control; format: organism-based; parameters: dose 0.5 mg/kg, route oral; conditions: in vivo, 504 h; procedure, shortened: as §1
Mus musculus [9] = assay: Toxicity in C57BL/6 mouse assessed as change in spleen weight at 0.5 mg/kg, po administered for 3 weeks relative to vehicle-treated control; format: organism-based; parameters: dose 0.5 mg/kg, route oral; conditions: in vivo, 504 h; procedure, shortened: as §1
Mus musculus [10] = assay: Immunoenhancing activity in C57BL/6 mouse assessed as increase in immune subset cells in liver at 0.5 mg/kg, po administered for 1 week by flow cytometric analysis relative to vehicle-treated control; format: functional, organism-based; parameters: dose 0.5 mg/kg
Mus musculus [11] = assay: Immunoenhancing activity in C57BL/6 mouse assessed as increase in total immune cells in bone marrow at 0.5 mg/kg, po administered for 1 week by trypan blue exclusion method relative to vehicle-treated control; format: functional; procedure, shortened: as §3
B16 [12] = assay: Induction of apoptosis in mouse B16 cells assessed as early apoptotic cells at 10 uM after 72 hrs by AnnexinV/PI staining-based flow cytometric analysis (reference value: 2.28%); format: functional
B16 [13] = assay: Antitumor activity against mouse B16 cells xenografted in C57BL/6 mouse assessed as tumor growth inhibition at 0.5 mg/kg, po administered for 1 week prior to tumor injection followed by treatment for additional 2 weeks relative to vehicle-treated control; format: functional; procedure, shortened: as §2
Mus musculus [14] = assay: Immunomodulatory activity in C57BL/6 mouse CD3-deficient NK cells expressing NK1.1 assessed as […]- and IL-18 induced IFNgamma level at 0.5 mg/kg, po administered for 1 week by flow cytometric analysis (reference value: 76.7%); format: functional
Mus musculus [15] = assay: Immunomodulatory activity in C57BL/6 mouse NK cells expressing NK1.1 and CD3 assessed as cell surface CD107a expression level at 0.5 mg/kg, po administered for 1 week by YAC1 co culture-based immunostaining analysis (reference value: 41.5%); format: functional
B16 [16] = assay: Induction of apoptosis in mouse B16 cells assessed as necrotic cells at 10 uM after 72 hrs by AnnexinV/PI staining-based flow cytometric analysis (reference value: 5.26%); format: functional
B16 [17] = assay: Induction of apoptosis in mouse B16 cells assessed as decrease in Bcl2 expression at 10 uM after 72 hrs by Western blot analysis; format: functional, cell-based
B16 [18] = assay: Growth inhibition of mouse B16 cells at 10 uM after 24 to 96 hrs by trypan blue exclusion assay; format: functional, cell-based

SMILES | viability at 10 µM (B16 [1]) [%] | Activity (Mus musculus [2]) | Activity (Mus musculus [3]) | Activity (B16 [4]) [%] | Activity (Mus musculus [5]) | Activity (Mus musculus [6]) [%] | Activity (Mus musculus [7]) | Activity (Mus musculus [8]) | Activity (Mus musculus [9]) | Activity (Mus musculus [10]) | Activity (Mus musculus [11]) | Activity (B16 [12]) [%] | inhibition in vivo at 0.5 mg/kg (B16 [13]; read-out: GI) [%] | Activity (Mus musculus [14]) [%] | Activity (Mus musculus [15]) [%] | Activity (B16 [16]) [%] | Activity (B16 [17]) | growth inhibition (GI) (B16 [18]) | growth inhibition (GI) (B16 [13])
CC(=O)Oc1cc2c(=O)oc3c(OC(C)=O)c(OC(C)=O)cc4c(=O)oc(c1OC(C)=O)c2c34 [ELLAGIC ACID TETRAACETATE] | 71.4 | Non-toxic | inactive | 9.78 | Non-toxic | 70 | 200% | Non-toxic | Non-toxic | inactive | 50% | 6.99 | 70 | 78.2 | 40.4 | 11.8 | Active | Active | 
O=c1oc2c(O)c(O)cc3c(=O)oc4c(O)c(O)cc1c4c23 [ELLAGIC ACID] | 83.9 | Non-toxic | inactive | 6.84 | Non-toxic |  | inactive | Non-toxic | Non-toxic | inactive | inactive | 4.33 |  | 74.9 | 37.2 | 4.95 | Active | Active | inactive
